NTR1 ag = NTR1 (human) agonism. activation, % at 20 µM. AID 493036. P30989. NTR1-U2OS beta-arrestin-GFP spot imaging, agonist mode. actives 0.17% (n = 330,000);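 active means activation at or above 40% of the spot to cytoplasm intensity ratio, with at least 20 cells analyzed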
TbMetRS inhib = Trypanosoma brucei MetRS inhibition | purified T. brucei MetRS, ATP depletion, Kinase-Glo luminescence | actives 0.4% (n = 360,000) | inhibition, % at 11.9 µM;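 active means inhibition above a per-plate cutoff of the control wells' mean inhibition plus 3 SD, cut at about 5.5% in these data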
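technique = Kinase-Glo luminescence, ATP depletion format | system = purified MetRS (methionyl-tRNA synthetase) enzyme from Trypanosoma brucei | timing = 15 min preincubation, 2 h reaction, all 25 °C | evaluation = percent inhibition versus plate control medians | dosing = single dose, 11.9 µM final nominal, 0.9% final DMSO | also added = substrates ATP, L-methionine and bulk Escherichia coli tRNA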
aDG glyco act = alpha-DG glycosylation activation; activation, % at 10 µM; AID 624168; actives 0.22% (n = 360,000); Pro5-aDG cells, alpha-DG glycosylation AlphaScreen (IIH6); 0% Pro5, 100% B10-LARGE cell signal;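 active means activation of at least 8% versus controls, or a plate z-score of at least 8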;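 further: Pro5 are CHO cells carrying HIG-tagged alpha-DG that lacks glycosylation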
MC4R ag barr = human MC4R agonism via beta-arrestin. activation, % at 8.9 µM. U2OS MC4R beta-arrestin complementation, luminescence; percent of melanotan II response, DMSO zero. AID 540308. actives 0.98% (n = 360,000). P32245;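 active means activation above a per-plate cutoff, the mean activation of sample wells on that plate plus 3 SD, cut at about 8% in these data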
Target sequence (P32245 whole entry, looked up): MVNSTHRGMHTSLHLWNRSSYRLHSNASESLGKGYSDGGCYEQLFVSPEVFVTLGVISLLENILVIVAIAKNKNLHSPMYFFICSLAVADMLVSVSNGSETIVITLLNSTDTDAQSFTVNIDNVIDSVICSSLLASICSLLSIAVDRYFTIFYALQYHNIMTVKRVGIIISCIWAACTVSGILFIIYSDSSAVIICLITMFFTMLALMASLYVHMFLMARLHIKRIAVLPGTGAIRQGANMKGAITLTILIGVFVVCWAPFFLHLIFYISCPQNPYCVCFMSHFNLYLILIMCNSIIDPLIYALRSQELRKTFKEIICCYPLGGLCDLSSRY
MC4R antag cAMP = human MC4R antagonism in cAMP assay. MC4R-expressing cells, MTII-stimulated cAMP, LANCE TR-FRET. inhibition, % at 6.5 µM. actives 0.48% (n = 360,000). AID 540295;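 active means inhibition above its plate's cutoff, the mean of tested wells on that plate plus 3 SD, cut at about 29% in these data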
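System: U2OS-MC4R stable cell line; Technique: Eu-cAMP/anti-cAMP TR-FRET, emission 671 nm; Repeats: single well per compound; Also added: Melanotan II; Dosing: one concentration, 6.5 µM nominal; Schedule: 30-min compound, 1-h challenge, 1-h detection, room temperature.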
H9c2 TAG inh = inhibitors of triacylglycerol accumulation. actives 0.66% (n = 230,000). H9c2 cells, Nile Red lipid (TAG) fluorescence; cells loaded with 200 µM oleic acid. inhibition, % at 12.5 µM;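 active means pattern-corrected inhibition of lipid staining of at least 50% with the nuclear-stain viability signal not falling by more than 50%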
TbMetRS confirm = confirmation of Trypanosoma brucei MetRS inhibitors | inhibition, % at 11.9 µM | actives 93% (n = 1,400) | T. brucei MetRS enzyme, luminescence (ATP depletion) | shares compounds with TbMetRS inhib; in the data active means inhibition above about 7%
Jurkat tox = counter-screen for T. brucei MetRS inhibitors: Jurkat cell cytotoxicity | shares compounds with TbMetRS inhib | inhibition, % at 8.3 µM | actives 12% (n = 1,400) | AID 624413 | Jurkat cells viability, ATP luminescence; in the data active means inhibition above about 15%
TbMetRS FP orth = T. brucei MetRS inhibition, orthogonal assay; shares compounds with TbMetRS inhib; actives 44% (n = 1,400); inhibition, % at 11.9 µM; purified T. brucei MetRS, fluorescence polarization; in the data active means inhibition above about 17%
Numbers stand for hits; n = inactive; x = not tested or not shown. This is a sample that favours compounds with a hit; in the whole collection about 2.4% have one here.

SMILES	NTR1 ag	TbMetRS inhib	aDG glyco act	MC4R ag barr	MC4R antag cAMP	H9c2 TAG inh	TbMetRS confirm	Jurkat tox	TbMetRS FP orth
O=C1C=CC(=O)N1c1ccc(O)cc1	n	n	n	n	n	n	x	x	x
CN1OC[C@@H]2CN(C(=O)c3cccc4ccccc34)[C@H](c3ccccc3Br)C[C@@H]21	x	n	n	x	x	x	x	x	x
COc1ccc(C2C(=O)c3ccccc3C2=O)cc1	n	n	n	n	n	n	x	x	x
CCc1ccc(C2C(=O)c3ccccc3C2=O)cc1	n	6.3	n	n	n	n	n	n	n
O=C(NN1C(=O)/C(=C/c2ccc(O)cc2)SC1=S)c1cccc(O)c1	n	6.7	n	n	n	x	13.7	n	23.8
S=C(NCc1cccs1)Nc1cc(Cl)cc(Cl)c1	n	23.5	n	n	n	n	30.8	n	19.8
O=C(Nc1ccc([N+](=O)[O-])cn1)c1cc(-c2cccc(Br)c2)nc2ccccc12	n	n	n	n	n	x	x	x	x
Oc1ccc(/C=N/Nc2ccnc3cc(Cl)ccc23)c(O)c1	n	14	n	n	n	n	22	55	47
CCc1nnc(NC(=S)Nc2ccccc2)s1	n	n	n	n	n	n	x	x	x
CN(CC(=O)Nc1ccc(Cl)cc1)C(=O)CCNC(=O)c1ccc(Cl)cc1	n	n	n	n	n	n	x	x	x
CCO[C@H]1OC(C(=O)NCc2nc3ccccc3[nH]2)=C[C@@H](c2ccc(Br)cc2)[C@@H]1CCCO	n	37.8	n	n	n	x	80.4	n	56.6
Cc1cccc(Nc2nc(N)nc(CN3CCN(C)CC3)n2)c1	n	n	n	n	n	x	x	x	x
O=C(NCCNc1ccnc2cc(Cl)ccc12)c1ccccc1F	n	8.7	n	n	n	x	13	47	n
CCOc1ccc(NC(=O)CC2C(=O)N(c3ccc(OC)cc3)C(=O)N2CCc2cccs2)cc1 (configuration not stated)	n	n	n	n	n	x	x	x	x
COc1ccc(NC(=O)CC2C(=O)N(c3ccccc3)C(=O)N2CCc2cccs2)cc1 (configuration not stated)	n	32.3	n	n	n	x	46.0	n	23.7
C(=N\Nc1nc2ccccc2[nH]1)/c1cccc2nccnc12	n	5.9	n	n	n	52.2	9.9	95.8	25.5
CN(CC(=O)Nc1ccc(Cl)cc1)C(=O)CCc1ccccc1	n	19.7	n	n	n	x	39.2	n	17.8
CCn1c(N2CCN(CC(=O)c3c[nH]c4ccccc34)CC2)nc2c1c(=O)[nH]c(=O)n2C	n	7.8	n	n	n	n	19	n	n
CC(=O)Nc1cccc(NC(=O)CSc2ncc(C(=O)Nc3ccc(F)cc3)c(=O)n2C)c1	n	n	n	n	n	n	x	x	x
O=C(Cc1ccccc1)Nc1nonc1NC(=O)c1ccccc1	n	9.1	n	n	n	n	16.2	n	n
COc1ccc(NC(=O)CSc2ncccc2C(=O)OC(C)C)cc1OC	n	n	n	n	n	x	x	x	x
COc1ccc(CCNCC(O)COc2ccc(Cl)cc2)cc1OC (configuration not stated)	n	n	n	n	n	x	x	x	x
CC(=O)O[C@H]1CC[C@@]2(C)C(CCC3C2CC[C@]2(C)OC(=O)CCC32)C1 (some centres not stated)	n	n	n	n	n	n	x	x	x
COc1ccc(NC(=O)COc2nsnc2N2CCCCC2)cc1	n	n	n	n	n	x	x	x	x
CC(=O)Nc1ccc(S(=O)(=O)N2CCC(Oc3ccc(-n4cnnn4)cc3)CC2)cc1	n	6.0	n	n	n	x	14.9	n	n
SMILES	NTR1 ag	TbMetRS inhib	aDG glyco act	MC4R ag barr	MC4R antag cAMP	H9c2 TAG inh	TbMetRS confirm	Jurkat tox	TbMetRS FP orth
CCCCOCCCNc1ncnc2c1[nH]c1ccccc12	n	92.7	n	n	n	x	105.9	44.0	95.5
Clc1ccccc1-c1ccc2ncnc(NCc3cccnc3)c2c1	n	11.8	n	n	n	n	44.5	n	33.4
CN(CCc1nc2ccc(Cl)cc2[nH]1)Cc1nc(CC2CC2)no1	n	41.7	n	n	n	n	61.8	n	27.7
c1ccc2c(c1)nc(N1CCOCC1)c1c3ccccc3[nH]c21	n	11.8	n	n	n	x	n	n	n
COC(=O)C1=CN(c2ccc3c(c2)OCO3)C(N)=C(C#N)C1c1cccc(F)c1 (configuration not stated)	x	n	n	x	x	x	x	x	x
Nc1ccc(-c2cc(-c3ccc(N)cc3)nc(-c3ccccc3)n2)cc1	n	n	n	n	n	x	x	x	x
O=c1[nH]c(Nc2ccccc2)cc2cc(Br)ccc12	n	n	n	n	n	n	x	x	x
COc1ccccc1-c1cnc(C(O)c2ccc(C)cc2)[nH]1 (configuration not stated)	x	n	n	n	n	n	x	x	x
O=C(NCC(O)c1ccc([N+](=O)[O-])cc1)Nc1ccccc1 (configuration not stated)	n	27.2	n	n	n	x	46.2	n	21.3
COc1ccc([C@@H]2C[C@H]3[C@@H](CN2S(=O)(=O)c2ccccc2)C(=O)C[C@@H](c2ccc(OC)cc2)N3S(=O)(=O)c2ccccc2)cc1	x	n	n	x	x	x	x	x	x
C[C@@H]1CN([C@@H](C)CO)C(=O)c2cc(NC(=O)Nc3ccccc3)ccc2O[C@@H](C)CCCCO[C@H]1CN(C)C(=O)Nc1ccc(C(F)(F)F)cc1	x	17.5	n	n	n	n	22.4	n	n
COc1ccc(-c2nc3c4c(ncn3n2)-c2ccccc2CC42CCCC2)cc1	n	n	n	n	n	x	x	x	x
CCN1C(=O)C(CC(=O)Nc2ccc(F)cc2)N(CCc2ccc(OC)cc2)C1=S (configuration not stated)	n	30.1	n	n	n	x	47.3	n	35.7
CCc1ccc(OCC(=O)NNC(=O)c2ccc(-n3cncn3)c([N+](=O)[O-])c2)cc1	x	5.9	n	n	n	n	35	n	17
CC(=O)Nc1cc(-c2ccccc2N(C)C)cn2c(-c3ccc(S(C)(=O)=O)cc3)cnc12	x	n	n	n	n	n	x	x	x
Clc1ccccc1-c1ccc2ncnc(NCc3ccc4c(c3)OCO4)c2c1	n	26.1	n	n	n	n	32.2	n	21.9
